Active and inactive are the calls of the source. No cut-off for these calls is given here.

In data set [1] the target is Testis-specific serine/threonine-protein kinase 1 (Homo sapiens) (UniProt Q9BXA7). The data set is described as follows: Inhibition of wild-type human full length TSSK1B (M1 to Q367 residues) expressed in bacterial expression system at 1 uM by Kinomescan method. In a few lines:
(§1)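 KINOMEscan competition binding screen at 1 μM compound. Results reported as % of control = (test − positive control)/(DMSO negative control − positive control) × 100, where lower values mean stronger hits.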

Another data set has as its system Peritoneal macrophage. The data set is described as follows: Cytotoxicity against ICR mouse peritoneal macrophages assessed as reduction in cell viability at 10 uM measured after 24 hrs by MTT assay. It is filed as cell-based. In a few lines: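 Peritoneal macrophages from ICR mice, 2.0×10^4 cells/well in DMEM with 10% FBS. Cells exposed to compound for 24 h, then MTT (5 mg/ml in 0.9% NaCl) added for 4 h at 37 °C in 5% CO2. Absorbance read at 490 nm; final DMSO 0.1%.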
A general note: Formazan colour is commonly taken as a measure of viable cells.

Data set [2] has as its target Cyclin-dependent kinase 3 (Homo sapiens) (UniProt Q00526). The data set is described as follows: Inhibition of wild-type human full length CDK3 (M1 to H305 residues) expressed in bacterial expression system at 1 uM by Kinomescan method. In a few lines:
as §1

In data set [3] the target is Atypical kinase COQ8A, mitochondrial (Homo sapiens) (UniProt Q8NI60). The data set is described as follows: Inhibition of wild-type human […] length ADCK3 (M280 to Q647 residues) expressed in bacterial expression system at 1 uM by Kinomescan method. In short, it runs like this: as §1
The test system of data set [4] is Mast/stem cell growth factor receptor Kit (Homo sapiens), P10721 [D816V]. The data set is described as follows: Inhibition of human partial length KIT D816V mutant (I571 to D952 residues) expressed in bacterial expression system at 1 uM by Kinomescan method. In a few lines: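 KINOMEscan competition binding panel (98 kinases) run by the provider, compound screened once at 1 μM. Read-out is percent of control: [(test signal − positive control signal)/(negative control signal − positive control signal)] × 100. DMSO negative control sets 100% Ctrl and a control compound sets 0% Ctrl; lower values mean stronger hits.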

The target of data set [5] is Dual specificity mitogen-activated protein kinase kinase 1 (Homo sapiens) (UniProt Q02750). As to the kind of experiment: Inhibition of wild-type human full length MEK1 (M1 to V393 residues) expressed in mammalian expression system at 1 uM by Kinomescan method. In short, it runs like this:
as §1

For data set [6], the system named is Mus musculus. The data set is described as follows: Antiinflammatory activity in LPS-induced C57BL/6 mouse model of acute lung injury assessed as reduction in IL33 mRNA level at 10 mg/kg, iv pretreated for 15 mins followed by LPS stimulation and measured after 6 hrs by SYBR green staining-based qRT-PCR analysis. In kind it is functional, organism-based. In short, it runs like this:
(§2)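 Total lung RNA extracted, with DNase I removal of residual DNA. Quantitative PCR with mouse gene primers; each gene normalized to β-actin. C57BL/6 mice given compound iv 15 min before intraperitoneal LPS (20 mg/kg) and killed at 6 h.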

The target of data set [7] is Serine/threonine-protein kinase PAK 2 (Homo sapiens) (UniProt Q13177). The data set is described as follows: Inhibition of wild-type human partial length PAK2 (P151 to R525 residues) expressed in bacterial expression system at 1 uM by Kinomescan method. In short, it runs like this:
(§3)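 Binding-competition screen on the KINOMEscan platform, run by the provider, with the test compound at 1 μM. Readout is percent of control: (test signal − positive control signal)/(negative control signal − positive control signal) × 100. The DMSO negative control is set as 100% Ctrl and a control compound as 0% Ctrl. Lower values mean stronger hits.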

Data set [8] deals with Platelet-derived growth factor receptor beta (Homo sapiens) (UniProt P09619). The data set is described as follows: Inhibition of wild-type human partial length PDGFRB (V582 to Y1009 residues) expressed in bacterial expression system at 1 uM by Kinomescan method. In short, it runs like this:
as §3

For data set [9], the system named is Mus musculus. The data set is described as follows: Antiinflammatory activity in LPS-induced C57BL/6 mouse model of acute lung injury assessed as reduction in IL1beta mRNA level at 10 mg/kg, iv pretreated for 15 mins followed by LPS stimulation and measured after 6 hrs by SYBR green staining-based qRT-PCR analysis. In kind it is functional, organism-based. In short, it runs like this:
as §2

Data set [10] deals with Mitogen-activated protein kinase kinase kinase 4 (Homo sapiens) (UniProt Q9Y6R4). As to the kind of experiment: Inhibition of wild-type human partial length MAP3K4 (G1319 to E1608 residues) expressed in bacterial expression system at 1 uM by Kinomescan method. In short, it runs like this: as §3
In data set [11] the target is Phosphatidylinositol 4-phosphate 3-kinase C2 domain-containing subunit beta (Homo sapiens) (UniProt O00750). The data set is described as follows: Inhibition of wild-type human partial length PIK3C2B (M1 to L1634 residues) expressed in mammalian expression system at 1 uM by Kinomescan method. In a few lines: as §3
The target in data set [12] is Mitogen-activated protein kinase 14 (Homo sapiens) (UniProt Q16539). The data set is described as follows: Inhibition of wild-type human full length p38-alpha (M1 to S360 residues) expressed in bacterial expression system at 1 uM by Kinomescan method. In short, it runs like this: as §1
For data set [13], the target named is T1, Toll-like receptor 4 (Homo sapiens, UniProt O00206). As to the kind of experiment: Binding affinity to recombinant human C-terminal 10His-tagged TLR4 (Glu24 to Lys631 residues) expressed in mouse NS0 cells by surface plasmon resonance analysis. A general note: SPR reads the build-up and loss of mass on a sensor chip optically.
Data set [14] addresses Hepatocyte growth factor receptor (Homo sapiens) (UniProt P08581). The data set is described as follows: Inhibition of wild-type human partial length MET (D1010 to S1367 residues) expressed in bacterial expression system at 1 uM by Kinomescan method. In a few lines:
as §3

Data set [15] deals with Fibroblast growth factor receptor 3 (Homo sapiens) (UniProt P22607). The data set is described as follows: Inhibition of wild-type human partial length FGFR3 (R442 to S771 residues) expressed in bacterial expression system at 1 uM by Kinomescan method. In a few lines:
as §3

Data set [16] addresses Serine/threonine-protein kinase PAK 4 (Homo sapiens) (UniProt O96013). As to the kind of experiment: Inhibition of wild-type human partial length PAK4 (Q144 to R438 residues) expressed in bacterial expression system at 1 uM by Kinomescan method. In short, it runs like this: as §3
The target of data set [17] is T1, Toll-like receptor 4. The data set is described as follows: Inhibition of HA-tagged/FLAG-tagged TLR4 (unknown origin) homodimerization expressed in HEK293T cells by co-immunoprecipitation method. It is filed as cell-based. In a few lines:
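HEK293T cells co-transfected with HA- and Flag-tagged TLR4 plasmids. Compound at various concentrations or vehicle added 6 h after transfection. Lysates immunoprecipitated with protein A/G agarose and detected by immunoblot with anti-HA and anti-Flag antibodies.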

Data set [18] has as its target Aurora kinase A (Homo sapiens) (UniProt O14965). The data set is described as follows: Inhibition of wild-type human partial length AURKA (E122 to K401 residues) expressed in mammalian expression system at 1 uM by Kinomescan method. In a few lines: as §3
The target of data set [19] is Vascular endothelial growth factor receptor 2 (Homo sapiens) (UniProt P35968). As to the kind of experiment: Inhibition of wild-type human partial length VEGFR2 (R787 to P1253 residues) expressed in mammalian expression system at 1 uM by Kinomescan method. In a few lines:
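Single-concentration screen at 1 μM on the KINOMEscan panel (98 kinases), run by the platform provider. Results are given as percent of control: % Ctrl = [(test signal − positive control signal)/(negative control signal − positive control signal)] × 100. DMSO serves as negative control (100% Ctrl) and a control compound as positive control (0% Ctrl). Lower values mean stronger binding hits.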

Data set [20] has as its target Serine/threonine-protein kinase DCLK1 (Homo sapiens) (UniProt O15075). The data set is described as follows: Inhibition of wild-type human partial length DCAMKL1 (L270 to A662 residues) expressed in mammalian expression system at 1 uM by Kinomescan method. In short, it runs like this: as §3

T1 sequence (O00206 whole entry, the tested form may be a part): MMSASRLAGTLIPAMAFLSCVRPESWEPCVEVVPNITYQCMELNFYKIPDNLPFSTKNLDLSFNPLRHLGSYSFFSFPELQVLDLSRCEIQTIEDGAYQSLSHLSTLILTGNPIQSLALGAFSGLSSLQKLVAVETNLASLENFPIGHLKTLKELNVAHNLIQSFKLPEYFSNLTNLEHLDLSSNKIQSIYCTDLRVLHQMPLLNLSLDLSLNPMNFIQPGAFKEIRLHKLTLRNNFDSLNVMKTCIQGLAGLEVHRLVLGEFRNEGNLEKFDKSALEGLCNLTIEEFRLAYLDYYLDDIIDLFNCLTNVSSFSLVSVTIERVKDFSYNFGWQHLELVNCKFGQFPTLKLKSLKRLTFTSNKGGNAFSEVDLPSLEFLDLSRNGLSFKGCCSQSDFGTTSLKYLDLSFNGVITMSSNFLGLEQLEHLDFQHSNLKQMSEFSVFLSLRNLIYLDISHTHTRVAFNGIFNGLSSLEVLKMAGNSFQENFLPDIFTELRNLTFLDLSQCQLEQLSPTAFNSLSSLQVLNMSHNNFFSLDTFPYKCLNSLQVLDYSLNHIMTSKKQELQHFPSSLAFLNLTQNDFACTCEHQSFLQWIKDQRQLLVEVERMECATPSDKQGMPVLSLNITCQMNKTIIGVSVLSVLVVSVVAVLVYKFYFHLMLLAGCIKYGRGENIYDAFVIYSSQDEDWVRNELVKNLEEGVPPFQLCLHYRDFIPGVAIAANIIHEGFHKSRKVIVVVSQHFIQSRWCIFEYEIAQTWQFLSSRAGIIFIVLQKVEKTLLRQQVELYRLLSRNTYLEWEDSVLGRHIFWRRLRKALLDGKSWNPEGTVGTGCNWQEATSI
Sequence of Cyclin-dependent kinase 3 (Homo sapiens) (Q00526 whole entry, looked up, the tested form may be a part): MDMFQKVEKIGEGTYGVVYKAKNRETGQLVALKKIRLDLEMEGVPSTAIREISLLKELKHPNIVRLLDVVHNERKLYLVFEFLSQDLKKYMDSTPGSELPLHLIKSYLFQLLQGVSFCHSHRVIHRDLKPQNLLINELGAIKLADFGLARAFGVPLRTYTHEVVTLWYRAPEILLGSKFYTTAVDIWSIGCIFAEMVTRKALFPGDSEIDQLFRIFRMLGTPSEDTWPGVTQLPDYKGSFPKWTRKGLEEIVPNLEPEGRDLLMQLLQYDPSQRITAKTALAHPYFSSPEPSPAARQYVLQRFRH
Sequence of Testis-specific serine/threonine-protein kinase 1 (Homo sapiens) (Q9BXA7 whole entry, the tested form may be a part): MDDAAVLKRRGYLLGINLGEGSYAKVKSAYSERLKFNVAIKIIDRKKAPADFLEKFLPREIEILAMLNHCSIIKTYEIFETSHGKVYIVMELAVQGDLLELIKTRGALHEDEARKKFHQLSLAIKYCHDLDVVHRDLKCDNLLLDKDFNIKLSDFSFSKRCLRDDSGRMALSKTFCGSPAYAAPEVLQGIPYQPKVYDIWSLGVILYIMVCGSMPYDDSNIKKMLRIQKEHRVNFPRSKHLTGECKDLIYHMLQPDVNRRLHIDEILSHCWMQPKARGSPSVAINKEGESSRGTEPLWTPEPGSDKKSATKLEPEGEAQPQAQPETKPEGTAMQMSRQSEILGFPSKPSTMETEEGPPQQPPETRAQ
Sequence of Phosphatidylinositol 4-phosphate 3-kinase C2 domain-containing subunit beta (Homo sapiens) (O00750 whole entry, the tested form may be a part): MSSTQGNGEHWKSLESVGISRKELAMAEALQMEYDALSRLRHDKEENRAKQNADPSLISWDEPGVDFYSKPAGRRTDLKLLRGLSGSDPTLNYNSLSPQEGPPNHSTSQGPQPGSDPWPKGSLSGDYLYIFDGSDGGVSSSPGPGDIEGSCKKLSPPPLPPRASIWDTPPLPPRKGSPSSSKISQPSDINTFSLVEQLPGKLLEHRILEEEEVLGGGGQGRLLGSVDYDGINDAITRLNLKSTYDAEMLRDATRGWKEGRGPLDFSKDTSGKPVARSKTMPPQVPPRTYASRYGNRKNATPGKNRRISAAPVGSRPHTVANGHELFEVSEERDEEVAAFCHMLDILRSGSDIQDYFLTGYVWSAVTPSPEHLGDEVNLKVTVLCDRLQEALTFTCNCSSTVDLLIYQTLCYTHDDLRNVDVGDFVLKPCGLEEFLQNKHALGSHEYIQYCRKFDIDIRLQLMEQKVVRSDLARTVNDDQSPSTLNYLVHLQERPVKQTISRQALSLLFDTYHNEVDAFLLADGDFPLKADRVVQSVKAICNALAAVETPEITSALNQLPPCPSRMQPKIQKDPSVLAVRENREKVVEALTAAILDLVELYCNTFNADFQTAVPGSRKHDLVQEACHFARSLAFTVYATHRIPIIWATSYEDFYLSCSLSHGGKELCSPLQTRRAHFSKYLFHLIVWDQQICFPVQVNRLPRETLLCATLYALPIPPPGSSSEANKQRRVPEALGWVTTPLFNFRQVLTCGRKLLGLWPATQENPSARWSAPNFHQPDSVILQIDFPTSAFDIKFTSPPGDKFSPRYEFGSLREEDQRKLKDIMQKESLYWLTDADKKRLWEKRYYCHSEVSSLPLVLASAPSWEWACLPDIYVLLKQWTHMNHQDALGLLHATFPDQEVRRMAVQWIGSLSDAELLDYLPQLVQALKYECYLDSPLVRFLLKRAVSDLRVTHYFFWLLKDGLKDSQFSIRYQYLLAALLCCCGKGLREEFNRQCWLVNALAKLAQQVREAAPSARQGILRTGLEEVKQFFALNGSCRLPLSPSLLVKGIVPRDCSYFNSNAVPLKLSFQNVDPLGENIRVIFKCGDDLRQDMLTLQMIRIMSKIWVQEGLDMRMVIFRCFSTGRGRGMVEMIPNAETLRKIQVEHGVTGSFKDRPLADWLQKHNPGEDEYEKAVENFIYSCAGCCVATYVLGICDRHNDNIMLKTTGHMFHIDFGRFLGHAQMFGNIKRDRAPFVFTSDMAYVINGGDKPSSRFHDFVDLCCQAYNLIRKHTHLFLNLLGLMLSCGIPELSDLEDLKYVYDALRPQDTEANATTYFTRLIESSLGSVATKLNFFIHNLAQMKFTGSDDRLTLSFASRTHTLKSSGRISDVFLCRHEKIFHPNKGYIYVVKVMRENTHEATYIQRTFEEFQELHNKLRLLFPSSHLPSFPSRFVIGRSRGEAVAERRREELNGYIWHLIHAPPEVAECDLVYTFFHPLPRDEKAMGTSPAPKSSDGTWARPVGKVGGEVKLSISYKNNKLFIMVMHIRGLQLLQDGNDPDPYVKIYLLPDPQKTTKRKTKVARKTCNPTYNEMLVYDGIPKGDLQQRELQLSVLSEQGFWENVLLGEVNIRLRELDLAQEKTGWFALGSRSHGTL
Sequence of Hepatocyte growth factor receptor (Homo sapiens) (P08581 whole entry, the tested form may be a part): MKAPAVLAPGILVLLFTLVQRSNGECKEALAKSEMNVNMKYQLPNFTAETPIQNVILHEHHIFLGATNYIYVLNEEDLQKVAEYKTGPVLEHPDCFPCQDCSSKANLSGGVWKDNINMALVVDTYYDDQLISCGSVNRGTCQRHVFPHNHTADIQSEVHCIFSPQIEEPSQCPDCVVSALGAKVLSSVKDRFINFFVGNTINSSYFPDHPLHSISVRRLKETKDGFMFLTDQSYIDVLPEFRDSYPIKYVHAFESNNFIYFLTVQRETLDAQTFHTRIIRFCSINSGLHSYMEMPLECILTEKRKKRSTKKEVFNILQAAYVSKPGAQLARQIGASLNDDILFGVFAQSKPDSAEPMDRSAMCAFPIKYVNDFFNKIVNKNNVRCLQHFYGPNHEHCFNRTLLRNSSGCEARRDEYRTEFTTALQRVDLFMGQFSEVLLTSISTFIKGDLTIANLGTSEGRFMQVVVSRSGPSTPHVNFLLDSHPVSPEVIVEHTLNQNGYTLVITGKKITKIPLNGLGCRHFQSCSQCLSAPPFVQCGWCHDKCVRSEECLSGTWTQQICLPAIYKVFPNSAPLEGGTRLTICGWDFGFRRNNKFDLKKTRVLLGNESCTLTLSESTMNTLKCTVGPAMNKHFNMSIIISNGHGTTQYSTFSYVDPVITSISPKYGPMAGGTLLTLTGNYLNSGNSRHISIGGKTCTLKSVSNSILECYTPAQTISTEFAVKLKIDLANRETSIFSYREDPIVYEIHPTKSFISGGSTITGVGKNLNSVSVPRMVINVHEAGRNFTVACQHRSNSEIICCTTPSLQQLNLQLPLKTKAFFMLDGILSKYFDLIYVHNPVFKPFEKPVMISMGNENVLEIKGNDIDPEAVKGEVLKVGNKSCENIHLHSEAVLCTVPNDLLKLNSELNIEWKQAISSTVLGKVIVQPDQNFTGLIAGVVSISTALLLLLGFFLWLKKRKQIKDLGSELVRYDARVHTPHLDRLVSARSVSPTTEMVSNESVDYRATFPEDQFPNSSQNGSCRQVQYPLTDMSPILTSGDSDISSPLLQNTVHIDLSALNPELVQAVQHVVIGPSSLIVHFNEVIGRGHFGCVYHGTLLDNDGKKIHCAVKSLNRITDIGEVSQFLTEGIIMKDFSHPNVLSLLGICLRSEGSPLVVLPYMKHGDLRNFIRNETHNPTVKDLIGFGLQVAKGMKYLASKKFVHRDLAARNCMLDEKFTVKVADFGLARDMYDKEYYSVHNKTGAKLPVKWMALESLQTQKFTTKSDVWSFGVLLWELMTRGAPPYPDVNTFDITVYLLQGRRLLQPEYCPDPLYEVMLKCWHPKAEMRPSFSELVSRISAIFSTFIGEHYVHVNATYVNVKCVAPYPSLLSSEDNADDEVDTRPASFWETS
Sequence of Atypical kinase COQ8A, mitochondrial (Homo sapiens) (Q8NI60 163-647 limits assumed): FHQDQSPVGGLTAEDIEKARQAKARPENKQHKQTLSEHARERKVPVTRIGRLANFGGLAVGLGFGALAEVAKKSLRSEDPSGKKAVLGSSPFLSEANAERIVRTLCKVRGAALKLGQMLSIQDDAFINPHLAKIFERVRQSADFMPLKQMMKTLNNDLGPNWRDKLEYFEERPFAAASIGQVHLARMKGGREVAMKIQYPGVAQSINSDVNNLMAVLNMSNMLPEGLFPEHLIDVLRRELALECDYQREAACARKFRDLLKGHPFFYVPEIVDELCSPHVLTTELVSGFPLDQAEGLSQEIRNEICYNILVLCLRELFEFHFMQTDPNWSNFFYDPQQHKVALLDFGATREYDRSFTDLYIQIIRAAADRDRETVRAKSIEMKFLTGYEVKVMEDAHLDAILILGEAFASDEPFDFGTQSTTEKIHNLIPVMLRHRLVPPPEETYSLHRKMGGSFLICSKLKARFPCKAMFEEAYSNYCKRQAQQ

As a reminder, the Kd is the constant that tells how readily two partners part at equilibrium. Regarding `O=C(Nc1ccc2[nH]nc(-c3ccc4[nH]ccc4c3)c2c1)c1c(Cl)cccc1Cl`, the inhibition result in data set [1], in [2], in data set [3], in [4], in data set [5] and in data set [7] was “inactive” throughout. The inhibition result in data set [8], in data set [10], in data set [11], in [12], in data set [14] and in data set [15] was “inactive” in each case. The inhibition result in data set [16], in [18], in [19] and in data set [20] was “inactive” each time. Also, the Activity entry in the data set on Peritoneal macrophage was “Non-Toxic”. The result in the data set with Mus musculus [6] and in the data set with Mus musculus [9] was Active. Further, at Toll-like receptor 4 [13], the Kd is 146 µM. Besides, the inhibition entry at Toll-like receptor 4 [17] was “Active”.

(Values after ChEMBL document CHEMBL4304739, “Discovery of 3-(Indol-5-yl)-indazole Derivatives as Novel Myeloid Differentiation Protein 2/Toll-like Receptor 4 Antagonists for Treatment of Acute Lung Injury” (J Med Chem, 2019).)
